FID counter = counter-screen for HCV NS3 helicase inhibitors: DNA intercalator displacement; DNA fluorescent intercalator displacement, fluorescence; inhibition, % at 7.9 µM; 0.17% of 290,000 active; in the data active = inhibition above about 37%;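 also: higher means more ethidium bromide displaced from hairpin DNA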
HCV core dimer = blocks dimerization of HCV core protein. TR-FRET GST/Flag-core106 dimerization, 1536-well. inhibition, % at 5 µM. 0.33% of 300,000 active. AID 1899;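 active = inhibition above the mean of all tested compounds plus 3 SD, set per screening campaign, cut at about 45% in these data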
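Test system: GST/Flag-tagged HCV core106 proteins; Medium: KF-containing HEPES buffer, pH 7.45, DTT, CHAPS, BSA; Times: compound-protein-antibody incubation 4 h at 22.5 °C; Detection: TR-FRET 671 and 617 nm emission; Benchmarks: wells lacking GST-core106 and wells with excess unlabelled core106.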
NRP1-CendR mod = alters CendR peptide binding to human NRP-1; FAM-RPARPAR peptide binding to NRP-1, fluorescence polarization; O14786; inhibition, % at 25 µM; 0.85% of 360,000 active;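 active = inhibition or corrected inhibition above about 18%, plus a signal ratio from 0.5 to 1.5, limit read from the data, passing the limit was not always enough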
Target sequence (O14786 whole entry, looked up): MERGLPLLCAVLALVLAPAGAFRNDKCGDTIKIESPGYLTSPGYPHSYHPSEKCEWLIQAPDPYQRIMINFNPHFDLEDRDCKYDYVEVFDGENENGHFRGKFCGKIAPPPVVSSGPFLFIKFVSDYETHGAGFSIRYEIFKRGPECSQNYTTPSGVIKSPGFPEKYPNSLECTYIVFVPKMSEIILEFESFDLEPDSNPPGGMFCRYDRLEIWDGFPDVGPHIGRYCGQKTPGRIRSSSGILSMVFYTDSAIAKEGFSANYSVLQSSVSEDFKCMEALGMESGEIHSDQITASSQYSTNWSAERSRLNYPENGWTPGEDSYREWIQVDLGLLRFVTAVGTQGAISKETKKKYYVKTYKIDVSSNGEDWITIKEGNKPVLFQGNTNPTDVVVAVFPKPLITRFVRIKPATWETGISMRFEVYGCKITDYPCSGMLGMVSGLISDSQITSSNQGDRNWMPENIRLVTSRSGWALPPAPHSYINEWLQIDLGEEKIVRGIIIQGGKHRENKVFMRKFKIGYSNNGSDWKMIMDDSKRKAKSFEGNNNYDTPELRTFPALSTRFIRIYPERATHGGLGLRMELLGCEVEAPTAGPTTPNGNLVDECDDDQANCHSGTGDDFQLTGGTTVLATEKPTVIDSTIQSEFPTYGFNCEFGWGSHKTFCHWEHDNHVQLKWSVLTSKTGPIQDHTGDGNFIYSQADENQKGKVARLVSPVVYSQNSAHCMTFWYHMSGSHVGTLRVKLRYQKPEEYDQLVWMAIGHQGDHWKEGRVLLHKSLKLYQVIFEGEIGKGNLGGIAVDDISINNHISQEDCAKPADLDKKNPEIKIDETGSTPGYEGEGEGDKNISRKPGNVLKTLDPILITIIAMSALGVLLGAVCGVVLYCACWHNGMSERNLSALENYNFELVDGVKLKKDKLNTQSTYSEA
MEX-5 binding = C. elegans MEX-5 TCR-2 RNA binding activity; MEX-5/FITC-TCR2 RNA binding, fluorescence polarization; stronger effect = lower value; activity score (negative = inhibition of binding), % at 10 µM; 0.38% of 300,000 active; AID 1832; Q9XUB2;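 active = inhibition past about -25% in most replicates, and total fluorescence under double the plate's negative control median, limit read from the data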
Hits are given with their value. Compounds with a hit are over-represented: about 1.5% of the library has one in this group of screens.

Screening COC(=O)[C@H]1C[C@@]2(O)CN(S(=O)(=O)c3ccc(C)cc3)C[C@@]2(OC(=O)NCC2CCCCC2)C[C@H]1C(=O)OC returned NRP1-CendR mod inactive.
Screening COc1cccc(CNc2nc3cc(-c4cscc4C)sc3c(=O)n2C)c1 returned NRP1-CendR mod inactive.
Clc1cccc(-c2nc(NCCCN3CCOCC3)c3ccccc3n2)c1 was read as FID counter 37, HCV core dimer inactive, NRP1-CendR mod inactive and MEX-5 binding inactive.
For CC(C)NC(=O)c1cc(C2CCCCN2C(=O)c2ccc(C(C)C)cc2)on1 (stereo unspecified) the results were NRP1-CendR mod inactive.
For Cc1cc(NC(=O)CSc2nc3ccccc3c(=O)n2Cc2ccccc2)no1 the results were FID counter inactive, HCV core dimer inactive, NRP1-CendR mod inactive and MEX-5 binding inactive.
Screening O=C(NC(c1ccccc1)c1ccc2ccccc2n1)C1CCN(Cc2ccc(Oc3ccccc3)cc2)CC1 (stereo unspecified) returned NRP1-CendR mod 20.
`CCCCn1nnnc1C(c1cc2ccccc2o1)N1CCN(c2ncccc2C#N)CC1` (stereo unspecified) gave NRP1-CendR mod inactive.
`O=S(=O)(c1ccccc1)c1cnc(-c2cccnc2)nc1-c1ccc(Cl)c(Cl)c1` gave FID counter inactive, HCV core dimer inactive, NRP1-CendR mod 20.4 and MEX-5 binding inactive.
Screening O=C(NCc1ccccc1)c1cc(C2CCCN(S(=O)(=O)c3ccccc3)C2)on1 (stereo unspecified) returned NRP1-CendR mod inactive.
`COc1ccc(CNS(=O)(=O)c2ccc(OC)cc2)cc1` gave FID counter inactive, HCV core dimer inactive, NRP1-CendR mod inactive and MEX-5 binding inactive.
For OC(c1ccc(Cl)cc1)c1ncc(-c2ccc(Oc3ccccc3)cc2)[nH]1 (stereo unspecified) the results were NRP1-CendR mod inactive.
`COc1ccc(C2Nc3ccccc3C(=O)N2Cc2ccco2)cc1COc1ccc(NC(C)=O)cc1` (stereo unspecified) gave FID counter inactive, HCV core dimer inactive, NRP1-CendR mod inactive and MEX-5 binding inactive.
For CC(C)Cn1cnc2c1c(=O)n(CC(=O)NC(=O)NC(C)(C)C)c(=O)n2Cc1ccccc1 the results were FID counter inactive, HCV core dimer inactive, NRP1-CendR mod 18 and MEX-5 binding inactive.
Screening CC(NS(=O)(=O)c1cn(C)c(=O)n(C)c1=O)c1ccccc1 (stereo unspecified) returned FID counter inactive, HCV core dimer inactive, NRP1-CendR mod 26 and MEX-5 binding inactive.
`NS(=O)(=O)c1cccnc1Nc1cccc(Cl)c1Cl` gave FID counter inactive, HCV core dimer inactive, NRP1-CendR mod 23.6 and MEX-5 binding inactive.
Screening COc1ccc(S(=O)(=O)Nc2cccc3c2O[C@H](CN(C)S(=O)(=O)c2cn(C)cn2)[C@@H](C)CN([C@H](C)CO)C3=O)cc1 returned NRP1-CendR mod 26.
CCCCCCCCC[n+]1cccc2c3ccccc3ccc21 was read as FID counter inactive, HCV core dimer inactive, NRP1-CendR mod 33 and MEX-5 binding inactive.
For CCOC(=O)c1ccc2ncc(C(=O)OCC)c(NCCN(C)C)c2c1 the results were FID counter inactive, HCV core dimer inactive, NRP1-CendR mod 60.0 and MEX-5 binding inactive.
For COc1ccc(-c2csc(NCc3ccco3)n2)cc1C the results were FID counter inactive, HCV core dimer inactive, NRP1-CendR mod 23 and MEX-5 binding inactive.
`O=C(CCC(=O)c1cccs1)Nc1nnc(C2CC2)s1` gave FID counter inactive, HCV core dimer inactive, NRP1-CendR mod inactive and MEX-5 binding inactive.
`c1ccc(-c2noc(CN3CCCC(OCc4ccccn4)C3)n2)cc1` (stereo unspecified) gave FID counter 60, HCV core dimer inactive, NRP1-CendR mod inactive and MEX-5 binding inactive.
Screening CCCCNC(=O)C1c2ccccc2OCC(=O)N1CCOC (stereo unspecified) returned NRP1-CendR mod inactive.
For CCOC(=O)c1cnc2c(CC)cccc2c1NCCN1CCOCC1 the results were FID counter inactive, HCV core dimer inactive, NRP1-CendR mod inactive and MEX-5 binding inactive.
Screening Cc1cc(=O)oc2c(CN3CCCCC3)c(O)ccc12 returned NRP1-CendR mod inactive.
Screening O=C(Nc1cccc(S(=O)(=O)N2CCOCC2)c1)c1c2c(nc3ccccc13)CCC2 returned FID counter inactive, HCV core dimer 74, NRP1-CendR mod inactive and MEX-5 binding inactive.
Screening COCCN(C(=O)c1ccc2c(c1)C(=O)N(c1ccccc1Cl)C2=O)c1c(N)n(CC(C)C)c(=O)[nH]c1=O returned NRP1-CendR mod inactive.
`CN1C(=O)/C(=C/c2ccc3c(c2)OCO3)N=C1c1ccccc1` gave FID counter inactive, HCV core dimer inactive, NRP1-CendR mod inactive and MEX-5 binding -33.2.
`CC(=O)C1=C(NC(=O)c2ccc(C(F)(F)F)cc2)C[C@@H]2[C@H]1C2(C)C` gave FID counter inactive, HCV core dimer inactive, NRP1-CendR mod inactive and MEX-5 binding inactive.
For CSCC(C)N1CCC(n2nccc2NC(=O)CCOc2ccccc2)CC1 (stereo unspecified) the results were FID counter inactive, HCV core dimer inactive, NRP1-CendR mod 22 and MEX-5 binding inactive.
`O=C(CC1NC(=O)NC1=O)Nc1ccccc1` (stereo unspecified) gave FID counter inactive, HCV core dimer inactive, NRP1-CendR mod 27 and MEX-5 binding inactive.
`COCCc1ccc(OC2(C)CCN(Cc3cccc(OC)c3OC)C2)cc1` (stereo unspecified) gave NRP1-CendR mod inactive.
For Cc1cccc(N2CCN(S(=O)(=O)c3ccc4c(c3)C(C)(C)C(=O)N4C)CC2C)c1 (stereo unspecified) the results were FID counter inactive, HCV core dimer inactive, NRP1-CendR mod inactive and MEX-5 binding inactive.
`CCOc1ccc(NC(=O)CN2CCc3ccccc3C2)cc1` gave FID counter inactive, HCV core dimer inactive, NRP1-CendR mod inactive and MEX-5 binding inactive.
`CSc1ccccc1NC(=O)c1cnccn1` gave FID counter inactive, HCV core dimer inactive, NRP1-CendR mod inactive and MEX-5 binding inactive.
Screening CCC(C)c1ccc(C2C3=C(Nc4nc(N)[nH]c(=O)c42)c2ccccc2C3=O)cc1 (stereo unspecified) returned FID counter 95.9, HCV core dimer inactive, NRP1-CendR mod inactive and MEX-5 binding inactive.
`Cc1oc(-c2ccc(Cl)cc2)nc1CN1CCCC(C(=O)NCCCN2CCOCC2)C1` (stereo unspecified) gave FID counter 45, HCV core dimer inactive, NRP1-CendR mod inactive and MEX-5 binding inactive.
C/C(=N/Nc1ccc(C(=O)O)cc1)c1ccc(O)c(O)c1O was read as FID counter inactive, HCV core dimer inactive, NRP1-CendR mod inactive and MEX-5 binding -41.
Screening CCOc1ccc(NC(=O)CN2CCN(CC(=O)Nc3ccc(Cl)c(C(F)(F)F)c3)CC2)cc1 returned FID counter inactive, HCV core dimer inactive, NRP1-CendR mod 21 and MEX-5 binding inactive.
CSCC(C)N1CCC(n2nccc2NC(=O)CCc2ccccc2)CC1 (stereo unspecified) was read as FID counter inactive, NRP1-CendR mod inactive and MEX-5 binding inactive.

Source: PubChem
